High-throughput results: PubChem BioAssay, Johns Hopkins Ion Channel Center
In the library only some 2.3% were active in any assay of this set; here they are far more common.
TRPC6 activator = mouse TRPC6 channel activators, primary screen, cell-based, HEK293, membrane potential dye. hit rate 0.13% among 310,000. B-score at 10 µM. HEK293-TRPC6 membrane potential dye fluorescence; active compounds read high;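 active = B-score of the integrated fluorescence ratio above library mean plus 3 SD, and starting fluorescence ratio within library mean plus 5 SD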;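 also: higher score means more depolarization so channel activation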
TRPC4 potent = positive allosteric modulators of TRPC4, primary screen, cell-based, mouse TRPC4beta, HEK293 mu-opioid, Fluo-4 calcium. Short transient receptor potential channel 4 (Mus musculus), Q9QUQ5. DAMGO EC20, Fluo-4 Ca2+ flux; active compounds read high. B-score at 10 µM. hit rate 0.42% among 310,000. AID 2227, 2009;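 active = B-score of calcium response area above 5 SD of library B-scores, with initial fluorescence ratio within 5 SD of library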;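 also: B-score of integrated fluorescence ratio over time as area under calcium response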
Target sequence (Q9QUQ5 whole entry, looked up): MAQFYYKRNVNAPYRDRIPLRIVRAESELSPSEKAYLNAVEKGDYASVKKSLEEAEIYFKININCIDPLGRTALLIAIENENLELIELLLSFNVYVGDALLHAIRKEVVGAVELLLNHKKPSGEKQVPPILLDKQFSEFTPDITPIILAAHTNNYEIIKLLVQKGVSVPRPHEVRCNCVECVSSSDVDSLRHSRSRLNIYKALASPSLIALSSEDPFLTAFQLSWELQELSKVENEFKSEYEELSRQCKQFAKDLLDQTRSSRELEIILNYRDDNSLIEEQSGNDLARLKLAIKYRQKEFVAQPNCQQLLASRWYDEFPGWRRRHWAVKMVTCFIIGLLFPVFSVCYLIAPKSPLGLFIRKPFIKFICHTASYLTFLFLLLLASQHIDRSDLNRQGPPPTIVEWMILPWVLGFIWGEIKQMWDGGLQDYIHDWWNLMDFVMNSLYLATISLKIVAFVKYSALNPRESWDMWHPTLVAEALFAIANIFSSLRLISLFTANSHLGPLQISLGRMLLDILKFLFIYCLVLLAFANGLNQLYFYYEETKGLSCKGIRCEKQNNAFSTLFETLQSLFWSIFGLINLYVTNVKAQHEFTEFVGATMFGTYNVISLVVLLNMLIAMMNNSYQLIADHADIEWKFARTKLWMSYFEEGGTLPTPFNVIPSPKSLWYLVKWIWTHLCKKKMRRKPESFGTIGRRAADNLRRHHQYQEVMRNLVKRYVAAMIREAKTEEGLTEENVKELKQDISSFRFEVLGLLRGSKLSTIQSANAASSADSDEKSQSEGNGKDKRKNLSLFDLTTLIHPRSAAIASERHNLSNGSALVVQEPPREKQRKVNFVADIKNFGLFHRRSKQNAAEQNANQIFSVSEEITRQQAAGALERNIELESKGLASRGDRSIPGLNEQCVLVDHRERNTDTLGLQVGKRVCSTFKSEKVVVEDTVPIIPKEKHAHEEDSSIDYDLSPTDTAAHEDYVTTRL
TRPC6 inhibitor = mouse TRPC6 channel inhibitors, primary screen, cell-based, HEK293, membrane potential dye; Short transient receptor potential channel 6 (Mus musculus), Q61143; B-score at 10 µM; hit rate 1.1% among 310,000; ACh-evoked depolarization; active compounds read low;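 active = B-score under library mean minus 3 SD, initial fluorescence not abnormally high, positive integrated signal ratio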;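 also: B-score derived from integrated fluorescence ratio over the kinetic read; more negative B-score means stronger inhibition of depolarization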
TRPC4 block = inhibitors of mouse TRPC4 channel, primary screen, Fluo4 calcium, HEK293 TRPC4beta/mu-opioid cells; Short transient receptor potential channel 4 (Mus musculus), Q9QUQ5; DAMGO-evoked Fluo4 calcium flux; active compounds read low; B-score at 10 µM; hit rate 0.39% among 300,000; AID 2247, 2010;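 active = B-score over 3 SD under the library average, no early fluorescence shift, positive overall ratio signal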
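material = TRPC4beta/mu-opioid receptor HEK293 cell line | probe or stimulus = sequential submaximal and maximal DAMGO stimulation | compound dosing = one concentration per compound | measured by = Fluo4 Ca2+ flux fluorescence | evaluation = integrated fluorescence ratio relative to baseline, converted to per-well B score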
TRPC4 act = activators of mouse TRPC4 channel, primary screen, Fluo4 calcium, HEK293 TRPC4beta/mu-opioid cells; Fluo4 calcium fluorescence; active compounds read high; Short transient receptor potential channel 4 (Mus musculus), Q9QUQ5; hit rate 0.49% among 310,000; B-score at 10 µM;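 active = B-score above 5 SD of library B-scores, and initial fluorescence ratio not above library mean plus 5 SD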;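 also: positive B-score marks a calcium rise read as TRPC4 activation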
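Material: HEK293 stable line with TRPC4beta plus mu-opioid receptor; technique: Fluo4 calcium-sensitive dye fluorescence, kinetic, 1 Hz baseline; timing: Fluo4 dye loading 45 min at room temperature, 110 s recording; controls: assay buffer as low control, maximal DAMGO as high control; read-out: integrated baseline-normalised fluorescence ratio, converted to per-well B score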
TRPC4 spec 2 = second check of whether TRPC6 inhibitors also affect mouse TRPC4 | shares compounds with TRPC6 inhibitor | hit rate 42% among 920 | inhibition, % at 10 µM | HEK293 TRPC4/MOR, membrane potential dye fluorescence; channel activated by saturating DAMGO dose;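 active = compounds whose fluorescence signal differed from control wells by over 3 SD, either direction, in both duplicate plates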
TRPC4 spec = mouse TRPC4 modulation by TRPC6 hits, confirmation, selectivity assay for TRPC6 inhibitor project, cell-based, HEK293 TRPC4/mu-opioid, membrane potential dye | shares compounds with TRPC6 inhibitor | membrane potential fluorescence | activity change, negative = inhibition, % at 10 µM | hit rate 61% among 920;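 active = rise or fall in signal beyond 3 SD of buffer-only wells in both replicate plates, either sign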;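 also: integrated kinetic ratio of fluorescence range over baseline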
HEK293 MPD ctr 2-1 = nonspecific membrane potential effects, parental HEK293, confirmation, counter-screen for TRPC6 inhibitor project, cell-based, second counter screen; shares compounds with TRPC6 inhibitor; parental HEK293 membrane potential dye fluorescence; maximal acetylcholine challenge after compound addition; signal change vs control, % at 10 µM; hit rate 31% among 920;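 active = membrane potential signal moving either way by over 3 SD of the maximum-effect control, in both duplicate plates, meaning non-specific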
HEK293 MPD ctr-1 = membrane potential modulation in parental HEK293, confirmation, counter-screen for TRPC6 inhibitor project, cell-based. shares compounds with TRPC6 inhibitor. parental HEK293 membrane potential dye fluorescence. membrane potential signal change, % at 10 µM. hit rate 60% among 920. AID 2780, 2010;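 active = membrane potential signal shifting up or down by more than 3 SD of buffer-only wells, on both duplicate plates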
HEK293 MPD ctr-2 = parental HEK293 membrane potential modulation, confirmation, counter-screen for TRPC6 modulator project, cell-based; shares compounds with TRPC6 inhibitor; membrane potential dye fluorescence; membrane potential signal change, % at 10 µM; hit rate 51% among 2,400; AID 488924, 2010;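 active = membrane potential signal moves up or down beyond 5 SD from buffer-only wells, on both duplicate plates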
HEK293 MPD ctr 2-2 = second check of TRPC6 modulator effects in parental HEK293 cells; shares compounds with TRPC6 inhibitor; membrane potential dye fluorescence; after compound, maximal acetylcholine stimulation; inhibition, % at 10 µM; hit rate 14% among 2,400;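 active = membrane potential signal drops by more than 5 SD from the mean control signal, in both duplicate plates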;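 also: plate controls were acetylcholine ECmax control wells for no effect and buffer only wells for full effect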
TRPC4 ctr mod = TRPC4 modulation by TRPC6 hit compounds, confirmation, selectivity assay for TRPC6 modulator project, cell-based, HEK293 TRPC4/mu-opioid, membrane potential dye, mouse. membrane potential fluorescence. AID 488927, 2010. hit rate 69% among 2,400. percent change from control (negative = decrease, positive = increase), % at 10 µM. shares compounds with TRPC6 inhibitor;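 active = membrane potential signal moved up or down beyond 5 SD of buffer control wells, in both duplicate plates, actives on both sides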;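 also: plate controls were assay buffer wells for no effect and DAMGO maximal-effect wells for full effect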
TRPC4/MOR inh 2 = second check of whether TRPC6 modulators also affect mouse TRPC4; shares compounds with TRPC6 inhibitor; HEK293 TRPC4/mu-opioid, membrane potential dye fluorescence; stimulated with maximal-effect DAMGO; inhibition, % at 10 µM; hit rate 55% among 2,400; AID 488928;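 active = drop in membrane potential signal beyond 5 SD of the control wells in both duplicate plates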;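 also: TRPC4 counter screen for TRPC6 hits run under conditions tuned for TRPC6 not TRPC4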
TRPC6 inh conf = mouse TRPC6 channel inhibitors, confirmation, HEK293 cells, membrane potential dye, duplicate; shares compounds with TRPC6 inhibitor; ACh-evoked depolarization; inhibition, % at 10 µM; hit rate 43% among 3,300; AID 488960, 2010;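 active = fluorescence ratio falls more than 5 SD below the full-stimulation control mean, in both duplicate runs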;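 also: integrated fluorescence ratio of peak minus minimum over baseline after agonist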
TRPC6 act conf = mouse TRPC6 channel activators, confirmation, HEK293 cells, membrane potential dye, duplicate; shares compounds with TRPC6 inhibitor; HEK293-TRPC6 membrane potential dye fluorescence, FDSS; hit rate 11% among 2,800; activation, % at 10 µM;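 active = ratio signal rise beyond 5 SD above unstimulated control wells' mean, seen in both duplicate runs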;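 also: plate controls were buffer EC0 wells for no effect and acetylcholine ECmax response for full effect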
Active calls of the source: *.

Screening Cc1cccn2c(=O)c3cc(C(=O)NCCN4CCOCC4)c(=N)n(CCN4CCOCC4)c3nc12 returned TRPC6 activator inactive, TRPC4 potent inactive, TRPC6 inhibitor -7.04*, TRPC4 block inactive, TRPC4 act inactive, TRPC4 spec 2 71.5%*, TRPC4 spec 0.8%*, HEK293 MPD ctr 2-1 -124.0%*, HEK293 MPD ctr-1 inactive, TRPC6 inh conf 65.6%* and TRPC6 act conf inactive.
`CCc1noc(C)c1C(=O)Nc1ccc(-c2nnc3n2CCCCC3)cc1` gave TRPC6 activator inactive, TRPC4 potent inactive, TRPC6 inhibitor -4.98*, TRPC4 block inactive, TRPC4 act inactive, HEK293 MPD ctr-2 inactive, HEK293 MPD ctr 2-2 inactive, TRPC4 ctr mod inactive, TRPC4/MOR inh 2 inactive, TRPC6 inh conf inactive and TRPC6 act conf inactive.
For Cc1ccc(OCCCCNC2CCCC(C)C2C)c(C)c1 (centres undefined) the results were TRPC6 activator 13*, TRPC4 potent inactive, TRPC6 inhibitor -5.69*, TRPC4 block inactive, TRPC4 act inactive, HEK293 MPD ctr-2 348.5%*, HEK293 MPD ctr 2-2 inactive, TRPC4 ctr mod 102.0%*, TRPC4/MOR inh 2 51.0%*, TRPC6 inh conf inactive and TRPC6 act conf 119.0%*.
Screening O=C(/C=C/c1ccccc1)C1=C(O)C(=O)N(CCO)C1c1ccccc1[N+](=O)[O-] (centres undefined) returned TRPC6 activator 12.7*, TRPC4 potent inactive, TRPC6 inhibitor inactive, TRPC4 block inactive, TRPC4 act inactive, HEK293 MPD ctr-2 119.5%*, HEK293 MPD ctr 2-2 inactive, TRPC4 ctr mod 16.5%*, TRPC4/MOR inh 2 inactive, TRPC6 inh conf inactive and TRPC6 act conf 62.0%*.
CCc1cccc(OCC(=O)Nc2ccccc2N2CCCC2)c1 was read as TRPC6 activator inactive, TRPC4 potent inactive, TRPC6 inhibitor -6.1*, TRPC4 block inactive, TRPC4 act inactive, HEK293 MPD ctr-2 inactive, HEK293 MPD ctr 2-2 inactive, TRPC4 ctr mod inactive, TRPC4/MOR inh 2 33.0%*, TRPC6 inh conf inactive and TRPC6 act conf inactive.
`Cc1ccc(N2C(=O)CC(Sc3nc(C)cc(C)n3)C2=O)cc1` (centres undefined) gave TRPC6 activator inactive, TRPC4 potent inactive, TRPC6 inhibitor inactive, TRPC4 block inactive and TRPC4 act inactive.
`Cc1ccc(N(C)C(=O)CCS(=O)(=O)c2cc3c(cc2Cl)NC(=O)CO3)cc1` gave TRPC6 activator inactive, TRPC4 potent inactive, TRPC6 inhibitor inactive, TRPC4 block inactive and TRPC4 act inactive.
Screening COc1ccccc1OCc1ccc(C(=O)N2CCCCC2)o1 returned TRPC6 activator inactive, TRPC4 potent inactive, TRPC6 inhibitor -5.17*, TRPC4 block inactive, TRPC4 act inactive, HEK293 MPD ctr-2 inactive, HEK293 MPD ctr 2-2 inactive, TRPC4 ctr mod inactive, TRPC4/MOR inh 2 inactive, TRPC6 inh conf inactive and TRPC6 act conf inactive.
CC(CCC(=O)O)C1CC[C@H]2C3CCC4CC(=O)CCC4(C)[C@H]3CC(=O)C12C (some centres undefined) was read as TRPC6 activator inactive, TRPC4 potent inactive, TRPC6 inhibitor inactive, TRPC4 block inactive and TRPC4 act inactive.
For O=C(c1ccco1)N1CCN(S(=O)(=O)c2ccc(Br)cc2)CC1 the results were TRPC6 activator inactive, TRPC4 potent inactive, TRPC6 inhibitor inactive, TRPC4 block inactive and TRPC4 act inactive.
`CCOC(=O)c1c(N2C(=O)Nc3ccccc3N2O)sc2c1CCCCC2` gave TRPC6 activator inactive, TRPC4 potent inactive, TRPC6 inhibitor inactive, TRPC4 block inactive and TRPC4 act inactive.
`c1ccc2c(N3CCCCCC3)nc(-c3ccncc3)nc2c1` gave TRPC6 activator inactive, TRPC4 potent inactive, TRPC6 inhibitor inactive, TRPC4 block inactive and TRPC4 act inactive.
For CCN1C(=O)/C(=C/C=C2/Sc3ccc4ccccc4c3N2CCO)SC1=S the results were TRPC6 activator inactive, TRPC4 potent inactive, TRPC6 inhibitor inactive, TRPC4 block inactive and TRPC4 act inactive.
